≈ marks a conversion by molar mass, not a printed value.
How the values were obtained:
Type in all cases: functional
Staphylococcus aureus [1] = test: Antibacterial activity against Staphylococcus aureus after 24 hrs by disc diffusion method
How it was run: (§1)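 Disk diffusion on agar; activity measured as the halo zone of inhibition around the disk.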

Escherichia coli [2] = test: Antibacterial activity against Escherichia coli ATCC 25922 after 24 hrs by disc diffusion method; how it was run: as §1
Pseudomonas aeruginosa [3] = test: Antibacterial activity against Pseudomonas aeruginosa ATCC 27853 after 24 hrs by disc diffusion method; how it was run: as §1
Candida tropicalis [4] = test: Antifungal activity against Candida tropicalis clinical isolate after 20 hrs by agar dilution method
Candida albicans [5] = test: Antifungal activity against fluconazole, itraconazole-resistant Candida albicans clinical isolate after 20 hrs by agar dilution method
How it was run: (§2)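 Clinical Candida isolates purified and subcultured on SC, SCC and PDA media before testing. Compounds were dissolved in DMSO as a stock, then diluted into solid PDA medium to final concentrations of 0.0312 to 256.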

Klebsiella pneumoniae [6] = test: Bactericidal activity against Klebsiella pneumoniae clinical isolate after 18 to 24 hrs; conditions: read-out: MBC99.9
Staphylococcus aureus [7] = test: Antibacterial activity against Staphylococcus aureus after 24 hrs by broth micro dilution method
How it was run: (§3)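 MIC by broth microdilution; growth read visually and spectrophotometrically. MIC taken as the lowest concentration giving complete inhibition of bacterial growth.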

Candida albicans [8] = test: Antifungal activity against Candida albicans after 20 hrs by agar dilution method; how it was run: as §2
Candida albicans [9] = test: Antifungal activity against Candida albicans clinical isolate after 20 hrs by agar dilution method
Candida albicans [10] = test: Fungicidal activity against Candida albicans clinical isolate by micro dilution method
Pseudomonas aeruginosa [11] = test: Bactericidal activity against Pseudomonas aeruginosa ATCC 27853 after 18 to 24 hrs; conditions: read-out: MBC99.9
How it was run: (§4)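 MBC taken as the lowest concentration that killed the bacteria completely.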

Candida albicans [12] = test: Fungicidal activity against Candida albicans by micro dilution method
Staphylococcus aureus [13] = test: Bactericidal activity against Staphylococcus aureus after 18 to 24 hrs; conditions: read-out: MBC99.9; how it was run: as §4
Candida parapsilosis [14] = test: Fungicidal activity against Candida parapsilosis clinical isolate by micro dilution method; conditions: Lodderomyces parapsilosis
Escherichia coli [15] = test: Antibacterial activity against Escherichia coli ATCC 25922 after 24 hrs by broth micro dilution method; conditions: ATCC 25922, 24 h; how it was run: as §3
Klebsiella pneumoniae [16] = test: Antibacterial activity against Klebsiella pneumoniae clinical isolate after 24 hrs by disc diffusion method
Candida dubliniensis [17] = test: Antifungal activity against Candida dubliniensis after 20 hrs by agar dilution method
Klebsiella pneumoniae [18] = test: Antibacterial activity against Klebsiella pneumoniae clinical isolate after 24 hrs by broth micro dilution method
Pichia kudriavzevii [19] = test: Antifungal activity against Candida krusei after 20 hrs by agar dilution method
Escherichia coli [20] = test: Bactericidal activity against Escherichia coli ATCC 25922 after 18 to 24 hrs; conditions: read-out: MBC99.9; how it was run: as §4
Candida tropicalis [21] = test: Antifungal activity against Candida tropicalis after 20 hrs by agar dilution method
Streptococcus pyogenes [22] = test: Bactericidal activity against Streptococcus pyogenes clinical isolate after 18 to 24 hrs; conditions: read-out: MBC99.9
Streptococcus pyogenes [23] = test: Antibacterial activity against Streptococcus pyogenes clinical isolate after 24 hrs by broth micro dilution method
Candida parapsilosis [24] = test: Antifungal activity against Candida parapsilosis after 20 hrs by agar dilution method; conditions: Lodderomyces parapsilosis
Nakaseomyces glabratus [25] = test: Fungicidal activity against Candida glabrata by micro dilution method
Candida tropicalis [26] = test: Fungicidal activity against Candida tropicalis by micro dilution method
Pichia kudriavzevii [27] = test: Fungicidal activity against Candida krusei by micro dilution method
Candida parapsilosis [28] = test: Antifungal activity against Candida parapsilosis clinical isolate after 20 hrs by agar dilution method; conditions: Lodderomyces parapsilosis
Candida tropicalis [29] = test: Fungicidal activity against Candida tropicalis clinical isolate by micro dilution method
Candida tropicalis [30] = test: Antifungal activity against fluconazole, itraconazole-resistant Candida tropicalis clinical isolate after 20 hrs by agar dilution method; how it was run: as §2
Candida dubliniensis [31] = test: Fungicidal activity against Candida dubliniensis by micro dilution method
Candida parapsilosis [32] = test: Fungicidal activity against Candida parapsilosis by micro dilution method; conditions: Lodderomyces parapsilosis
Nakaseomyces glabratus [33] = test: Antifungal activity against Candida glabrata after 20 hrs by agar dilution method
Pseudomonas aeruginosa [34] = test: Antibacterial activity against Pseudomonas aeruginosa ATCC 27853 after 24 hrs by broth micro dilution method; conditions: ATCC 27853, 24 h; how it was run: as §3
Streptococcus pyogenes [35] = test: Antibacterial activity against Streptococcus pyogenes clinical isolate after 24 hrs by disc diffusion method
Candida tropicalis [36] = test: Fungicidal activity against fluconazole, itraconazole-resistant Candida tropicalis clinical isolate by micro dilution method

SMILES | diameter of the inhibition zone (DIZ) (Staphylococcus aureus [1]) [mm] | diameter of the inhibition zone (DIZ) (Escherichia coli [2]) [mm] | diameter of the inhibition zone (DIZ) (Pseudomonas aeruginosa [3]) [mm] | MIC90 (Candida tropicalis [4]) [µg/mL] | MBC (Klebsiella pneumoniae [6]) [µg/mL] | MIC (Staphylococcus aureus [7]) [µg/mL] | MIC90 (Candida albicans [8]) [µg/mL] | MIC90 (Candida albicans [9]) [µg/mL] | MFC (Candida albicans [10]) [µg/mL] | MBC (Pseudomonas aeruginosa [11]) [µg/mL] | MFC (Candida albicans [12]) [µg/mL] | MBC (Staphylococcus aureus [13]) [µg/mL] | MFC (Candida parapsilosis [14]) [µg/mL] | MIC (Escherichia coli [15]) [µg/mL] | diameter of the inhibition zone (DIZ) (Klebsiella pneumoniae [16]) [mm] | MIC90 (Candida dubliniensis [17]) [µg/mL] | MIC (Klebsiella pneumoniae [18]) [µg/mL] | MIC90 (Pichia kudriavzevii [19]) [µg/mL] | MBC (Escherichia coli [20]) [µg/mL] | MIC90 (Candida tropicalis [21]) [µg/mL] | further results
O=C(O)c1cn(C2CC2)c2cc(N3CCNCC3)c(F)cc2c1=O [CIPROFLOXACIN] | 22 | 27 | 32 |  |  |  |  |  |  |  |  |  |  |  |  |  |  |  |  |  | 
CCCCCC1C(CCC)=NOC1CC[C@H](O)CCCCCCCC(=O)OC (some centres not stated) | 20.8 | 26.5 | 31.8 | 64 (≈ 161 µM) | 100 (≈ 252 µM) | 25 (≈ 62.9 µM) | 128 (≈ 322 µM) | 64 (≈ 161 µM) | 256 (≈ 644 µM) | 100 (≈ 252 µM) | > 256 | 100 (≈ 252 µM) | > 256 | 25 (≈ 62.9 µM) | 18.9 | 128 (≈ 322 µM) | 25 (≈ 62.9 µM) | 128 (≈ 322 µM) | 100 (≈ 252 µM) | 128 (≈ 322 µM) | MIC90 (Candida albicans [5]): > 256 µg/mL; MBC (Streptococcus pyogenes [22]): 50 µg/mL (≈ 126 µM); MIC (Streptococcus pyogenes [23]): 25 µg/mL (≈ 62.9 µM); MIC90 (Candida parapsilosis [24]): 32 µg/mL (≈ 80.5 µM); MFC (Nakaseomyces glabratus [25]): 128 µg/mL (≈ 322 µM); MFC (Candida tropicalis [26]): > 256 µg/mL; MFC (Pichia kudriavzevii [27]): > 256 µg/mL; MIC90 (Candida parapsilosis [28]): 128 µg/mL (≈ 322 µM); MFC (Candida tropicalis [29]): > 128 µg/mL; MIC90 (Candida tropicalis [30]): > 256 µg/mL; MFC (Candida dubliniensis [31]): > 256 µg/mL; MFC (Candida parapsilosis [32]): > 256 µg/mL; MIC90 (Nakaseomyces glabratus [33]): 64 µg/mL (≈ 161 µM); MIC (Pseudomonas aeruginosa [34]): 50 µg/mL (≈ 126 µM); diameter of the inhibition zone (DIZ) (Streptococcus pyogenes [35]): 22.4 mm
CCCCCCCCC1C(CCC)=NOC1CCCCCCCC(=O)OC (configuration not stated) | 21.6 | 26.7 | 31.3 | 128 (≈ 335 µM) | 100 (≈ 262 µM) | 25 (≈ 65.5 µM) | 128 (≈ 335 µM) | 128 (≈ 335 µM) | > 256 | 50 (≈ 131 µM) | 256 (≈ 671 µM) | 100 (≈ 262 µM) | > 256 | 25 (≈ 65.5 µM) | 18.5 | 128 (≈ 335 µM) | 25 (≈ 65.5 µM) | > 256 | 50 (≈ 131 µM) | 128 (≈ 335 µM) | MIC90 (Candida albicans [5]): > 256 µg/mL; MBC (Streptococcus pyogenes [22]): 50 µg/mL (≈ 131 µM); MIC (Streptococcus pyogenes [23]): 25 µg/mL (≈ 65.5 µM); MIC90 (Candida parapsilosis [24]): > 256 µg/mL; MFC (Nakaseomyces glabratus [25]): > 256 µg/mL; MFC (Candida tropicalis [26]): > 256 µg/mL; MFC (Pichia kudriavzevii [27]): > 256 µg/mL; MIC90 (Candida parapsilosis [28]): 128 µg/mL (≈ 335 µM); MFC (Candida tropicalis [29]): > 256 µg/mL; MIC90 (Candida tropicalis [30]): > 256 µg/mL; MFC (Candida dubliniensis [31]): > 256 µg/mL; MFC (Candida parapsilosis [32]): > 256 µg/mL; MFC (Candida tropicalis [36]): 128 µg/mL (≈ 335 µM); MIC90 (Nakaseomyces glabratus [33]): 128 µg/mL (≈ 335 µM); MIC (Pseudomonas aeruginosa [34]): 25 µg/mL (≈ 65.5 µM); diameter of the inhibition zone (DIZ) (Streptococcus pyogenes [35]): 22.3 mm
CCCC1=NOC(CCCCCCCCC(=O)OC)C1 (configuration not stated) | 18.1 | 25.1 | 30.1 | > 256 | > 100 | 50 (≈ 176 µM) | > 256 | > 256 | 128 (≈ 452 µM) | > 100 | > 256 | > 100 | > 256 | 100 (≈ 353 µM) | 17.1 | > 256 | 100 (≈ 353 µM) | > 256 | > 100 | > 256 | MBC (Streptococcus pyogenes [22]): 100 µg/mL (≈ 353 µM); MIC (Streptococcus pyogenes [23]): 50 µg/mL (≈ 176 µM); MIC90 (Candida parapsilosis [24]): > 256 µg/mL; MFC (Nakaseomyces glabratus [25]): > 256 µg/mL; MFC (Candida tropicalis [26]): > 256 µg/mL; MFC (Pichia kudriavzevii [27]): > 256 µg/mL; MIC90 (Candida parapsilosis [28]): > 256 µg/mL; MFC (Candida tropicalis [29]): 128 µg/mL (≈ 452 µM); MFC (Candida dubliniensis [31]): > 256 µg/mL; MFC (Candida parapsilosis [32]): > 256 µg/mL; MIC90 (Nakaseomyces glabratus [33]): > 256 µg/mL; MIC (Pseudomonas aeruginosa [34]): 100 µg/mL (≈ 353 µM); diameter of the inhibition zone (DIZ) (Streptococcus pyogenes [35]): 20.2 mm
